Most compounds without a hit are left out; they make up all but 3.6% or so of the library.
STAT3 act = IL-6 driven STAT3 reporter potentiators, primary screen, U3A cells, luciferase, luminescence, MLSCN library | IL-6 STAT3-luciferase reporter; 100% = signal with IL-6 EC80 alone | activation (% of control), % at 5.6 µM | 190,000 tested, 0.91% active | AID 871, 2007;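 active = activation above the screen-wide mean of compound activation plus 3 SD, cut at about 130% in these data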;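 also: 0% = background luminescence of wells with medium and substrate only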
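Material: STAT3-luciferase reporter U3A cells; Probe or stimulus: IL-6 (33 ng/mL); Incubation: compound pre-incubation 1 h before IL-6, then 6 h stimulation at 37 °C; Technique: luminescence from STAT3-driven luciferase reporter; Evaluation: % activation versus median of IL-6-stimulated wells; Controls: IL-6-only high control.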
PolyA inh = polyadenylation inhibitors in yeast reporter cells, primary screen, luminescence, S. cerevisiae; S. cerevisiae SKY197-pL101 polyadenylation reporter, beta-gal luminescence; efflux-impaired pdr1/pdr3 knockout yeast; score 100 = 6 SD above DMSO; activity score, % at 12 µM; 300,000 tested, 0.02% active; AID 1875, 2009;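 active = lowest replicate activity score at least 50, where 100 means six control SD above control mean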;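 also: yeast exposed to compound for 9 h at 30 °C; higher score means more reporter readthrough which indicates perturbed polyadenylation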
AHR activator = AHR activators, primary screen, cell-based, luminescence, luciferase reporter, human; Aryl hydrocarbon receptor (Homo sapiens), P35869; AHR-responsive luciferase reporter cells; activation, % at 5 µM; 320,000 tested, 2.5% active; AID 2796, 2010; in the data active = activation above about 47%;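 also: 0% = vehicle wells and 100% = reference agonist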
PERK inhibitor = block of dimerizer-induced PERK translation repression, primary screen, PERK inhibitor project, CHO PERK-DD cells, SEAP luminescence, HTS; Eukaryotic translation initiation factor 2-alpha kinase 3 (Homo sapiens), Q9NZJ5; CHO PERK-DD fusion, SEAP luminescence translation reporter; inhibition, % at 5.6 µM; 220,000 tested, 0.17% active; AID 1416, 2008;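 active = inhibition above the mean inhibition of all tested compounds plus 3 SD, set separately per screening campaign, cut at about 2.9% in these data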;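 also: PERK kinase domain activated by AP20187 dimerizer at 100 nM; 0% = DMSO with dimerizer and 100% = rapamycin at 8.4 µM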
Hsp70 act = Hsp70 transcriptional activators, primary screen, cell-based, HeLa, Hsp70 promoter luciferase, luminescence, 10 µM; HeLa Hsp70 promoter luciferase reporter; scaled: vehicle 0, proteasome-inhibitor control 100%; activation, % at 10 µM; 200,000 tested, 0.04% active;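 active = activation above the mean across all tested compounds plus 3 SD, cutoff set per campaign, cut at about 5.5% in these data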;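 also: 100% = MG132 at 30 µM as the positive control and 0% = DMSO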
HSF1 inhib = HSF1 inhibitors in luciferase reporter cells, primary screen, cell-based, NIH3T3, luminescence | 300,000 tested, 0.77% active | activity change, negative = inhibition, % at 7.5 µM (by protocol) | NIH3T3-HGL HSE-luciferase, MG132-induced, luminescence 8 h; active compounds read low;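 active = more than half of replicate wells show activity change below -50%, luminescence cut by over half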;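 also: luciferase reports HSF-1 transcriptional activity via heat shock element; 0% = median of DMSO wells and -100% = zero luminescence signal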
AHR act cf = AHR activators, confirmation, cell-based, luminescence, luciferase reporter, human. shares compounds with AHR activator. AID 2845, 2010. 2,300 tested, 87% active. human cells, AHR-responsive luciferase reporter. activation, % at 9 µM; in the data active = activation above about 49%;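 also: HepG2 hepatoma cells carrying a DRE-driven firefly luciferase reporter; 0% = vehicle wells and 100% = reference agonist wells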
PXR act counter = human PXR activators, counter-screen for AHR activator project, cell-based, luciferase luminescence. shares compounds with AHR activator. 2,300 tested, 88% active. activation, % at 11.6 µM. cell-based PXR reporter; in the data active = activation above about 11%;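 also: human hepatoma DPX-2 cells expressing full-length human PXR; 0% = DMSO and 100% = reference agonist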
Target sequence (O75469 whole entry, looked up): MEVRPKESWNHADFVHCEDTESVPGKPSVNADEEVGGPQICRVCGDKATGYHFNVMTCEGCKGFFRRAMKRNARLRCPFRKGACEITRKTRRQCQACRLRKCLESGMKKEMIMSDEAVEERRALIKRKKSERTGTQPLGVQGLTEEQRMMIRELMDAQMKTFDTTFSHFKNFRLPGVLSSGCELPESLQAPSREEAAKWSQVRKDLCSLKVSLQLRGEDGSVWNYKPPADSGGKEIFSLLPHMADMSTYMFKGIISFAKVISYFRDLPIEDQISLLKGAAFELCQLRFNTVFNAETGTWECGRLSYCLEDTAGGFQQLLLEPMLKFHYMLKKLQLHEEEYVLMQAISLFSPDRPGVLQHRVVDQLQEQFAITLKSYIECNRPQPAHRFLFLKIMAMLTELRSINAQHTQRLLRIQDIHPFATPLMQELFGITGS
Numbers without * were called inactive; · = no result shown.

SMILES	STAT3 act	PolyA inh	AHR activator	PERK inhibitor	Hsp70 act	HSF1 inhib	AHR act cf	PXR act counter
CCCCCCOc1ccc(/C(C)=N/NC2=NCCN2)cc1[N+](=O)[O-]	103.5	-11.1	24.0	1.4	-0.1	17.4	·	·
CC(=O)/C(N=Nc1ccc2c(c1)OCO2)=C(\C)O	107.5	9.1	112.3*	0.7	-0.2	-15.4	94.7*	9.0
COc1cccc2sc(Nc3nnc(-c4cccs4)o3)nc12	172.1*	4.2	106.3*	-1.2	0.3	205.5	97.0*	17.9*
Cc1ccc(/C=N/Nc2nc3ccccc3[nH]2)s1	121.1	-4.3	109.1*	-0.3	0.0	439.6	143.4*	30.3*
CC(=O)c1ccccc1NC(=O)c1ccc2c(c1)NC(=O)C(C)S2 (stereo unspecified)	·	21.6	122.4*	·	·	22.1	143.1*	151.8*
COC(=O)Nc1nn(-c2ccc(Cl)cc2)c(=O)c(C#N)c1C	·	-8.3	96.2*	1.1	·	-6.9	28.7	14.2*
O=C(NCCc1csc(-c2cccnc2)n1)c1ccccc1	82.5	2.3	3.9	0.1	-0.3	-8.5	·	·
Cc1c(C(=O)NCc2ccccn2)oc2c(Cl)cccc12	·	·	87.3*	·	·	·	132.1*	50.1*
Cc1c(N(C(=O)c2ccccn2)C2(C(=O)NC3CCCC3)CCCCC2)c(=O)n(-c2ccccc2)n1C	106.8	-21.5	1.9	0.0	-0.1	1.6	·	·
COc1ccc(CNC(=O)c2cccc(S(=O)(=O)N3CCCCC3)c2)cc1OC	·	·	-4.4	·	·	·	·	·
Cc1ccc(Cc2c(C)nc3nc(SCC(=O)NCCCN4CCCCCC4)nn3c2C)cc1	·	11.1	0.3	·	·	0.3	·	·
Cc1ccc2nc(-c3ccc(-c4cccc(Cl)c4)cc3)c(NCc3ccccc3)n2c1	·	1.9	86.2*	·	·	-18.6	36.7	28.0*
O=C(NCc1ccc(F)cc1)C1CCN(S(=O)(=O)c2cccc3nonc23)CC1	·	-16.7	-1.6	·	·	-0.8	·	·
O=C(NCCN1CCN(c2ccccc2)CC1)c1cccc(Cl)c1	·	-13.4	1.2	·	·	-7.1	·	·
O=C(NC(=S)Nc1ccccc1N1CCCCC1)c1ccco1	99.6	-12.5	14.7	0.6	-0.4	6.6	·	·
COc1cccc(/C=N/NC(=O)c2cc3c(OC)ccc(OC)c3[nH]2)c1O	·	-8.2	84.0*	·	·	2.4	20.9	10.1
CCOc1ccc(Nc2nc(-c3cccnc3)cs2)cc1	·	-10.3	114.6*	·	·	4.7	180.9*	14.2*
Fc1ccc2cnc(-c3cccnc3)cc2c1	·	·	88.9*	·	·	·	87.2*	25.5*
Cc1nc(-c2cccnc2)sc1C(=O)Nc1ccc(C(F)(F)F)cc1	88.5	-4.1	95.5*	0.7	-0.3	-2.0	61.4*	10.3*
COc1cccc(OC)c1OCC(=O)Nc1ccc(S(=O)(=O)N2CCCC2)cc1	·	·	-1.4	·	·	·	·	·
COc1ccc(-c2csc(-c3cccs3)n2)c(OC)c1	107.5	-25.4	80.4*	0.3	-0.1	24.1	118.9*	38.6*
CCN1CCn2c3c(c4cc(Cl)ccc42)CCCC31 (stereo unspecified)	89.0	-0.6	118.1*	-0.1	-0.1	3.6	61.7*	48.4*
c1ccc(-c2cc3cc4c(cc3cn2)OCO4)cc1	·	·	122.9*	·	·	·	67.4*	90.4*
N/C(=N\OC(=O)c1ccc(Cl)cc1[N+](=O)[O-])c1ccccn1	·	-16.5	146.2*	·	·	1.4	53.2*	13.4*
O=C1CCN(Cc2ccccc2)C=C1c1ccc2ccccc2c1	·	·	83.5*	·	·	·	108.0*	39.6*
O=C(O)COn1c(-c2ccccc2)nc2ccc([N+](=O)[O-])cc21	113.5	-6.2	141.4*	-0.1	0.2	39.7	52.9*	·
COC(C(=O)Nc1ccc(S(=O)(=O)Nc2cccc3ccccc23)cc1)c1ccccc1 (stereo unspecified)	102.8	14.6	-0.6	-0.3	-0.3	40.4	·	·
O=C(NC(=S)Nc1cccc2cccnc12)c1ccccc1	110.4	0.1	32.2	1.4	-0.2	14.1	·	·
Cc1ccccc1NC(=O)Nc1cccs1	88.7	13.3	7.2	0.0	0.1	19.9	·	·

Bioassay records as filed in PubChem BioAssay.
